Reference: ChEMBL document CHEMBL1275392, “Assessment of chemoselective neoglycosylation methods using chlorambucil as a model” (2010)

Columns and labels:
[1] = Growth inhibition of human p53 deficient Hep3B cells after 7 days by celltiter-glo assay; type: functional, Hep 3B2; conditions: 168 h
Outline: (§1)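 Cells seeded at 500 per well in 384-well plates. Compounds came from 30 mM DMSO stocks, serially diluted and tested in quadruplicate. Incubation was 7 d at 37 °C under 5% CO2. Calcein AM (10 μM) and EthD-1 were added, followed by a fluorescence read. CellTiter-Glo lysis was then done for 10 min at room temperature, with a luminescence read. GI50 came from curve fitting.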

SF-268 = test: Growth inhibition of human SF268 cells after 7 days by celltiter-glo assay; type: functional; conditions: SF-268, 168 h
HCT-15 = test: Growth inhibition of human HCT15 cells after 7 days by celltiter-glo assay; type: functional; conditions: HCT-15, 168 h
NCI-H460 = test: Growth inhibition of human NCI-H460 cells after 7 days by celltiter-glo assay; type: functional; conditions: NCI-H460, 168 h
MCF7 = test: Growth inhibition of human MCF7 cells after 7 days by celltiter-glo assay; type: functional; conditions: MCF7, 168 h
[2] = Growth inhibition of human p53 deficient H1299 cells after 7 days by celltiter-glo assay; type: functional; conditions: NCI-H1299, 168 h; outline: as §1
HT-29 = test: Growth inhibition of human HT-29 cells after 7 days by celltiter-glo assay; type: functional; conditions: HT-29, 168 h
DU-145 = test: Growth inhibition of human DU145 cells after 7 days by celltiter-glo assay; type: functional; conditions: DU-145, 168 h
A549 = test: Growth inhibition of human A549 cells expressing p53 after 7 days by celltiter-glo assay; type: functional; conditions: A549, 168 h
SK-OV-3 = test: Growth inhibition of human SKOV3 cells after 7 days by celltiter-glo assay; type: functional; conditions: SK-OV-3, 168 h

SMILES	GI50 [1] [µM]	GI50 (SF-268) [µM]	GI50 (HCT-15) [µM]	GI50 (NCI-H460) [µM]	GI50 (MCF7) [µM]	GI50 [2] [µM]	GI50 (HT-29) [µM]	GI50 (DU-145) [µM]	GI50 (A549) [µM]	GI50 (SK-OV-3) [µM]
O=C(CCCc1ccc(N(CCCl)CCCl)cc1)NN[C@@H]1O[C@H]2[C@H](OC(=O)[C@H]2O)[C@H]1O	17.7	8.9	> 100	43	9.9	12.9	30	23	31	37
CON(CCCc1ccc(N(CCCl)CCCl)cc1)[C@@H]1O[C@H](C(=O)O)[C@@H](O)[C@H](O)[C@H]1O	4.9	1.6	1.03	9.1	6	0.99	3.2	3.9	5.5	3.1
C[C@H]1O[C@@H](NNC(=O)CCCc2ccc(N(CCCl)CCCl)cc2)[C@H](O)[C@@H](O)[C@H]1O	11	5.8	> 100	51	6.3	8.7	16.7	24	28	22
CON(CCCc1ccc(N(CCCl)CCCl)cc1)C1O[C@H](CO)[C@@H](O[C@@H]2O[C@H](CO)[C@H](O)[C@H](O)[C@H]2O)[C@H](O)[C@@H]1O (stereo not given in full)	38	19.1	31	57.7	26	24	34	43	56	35
O=C1O[C@@H]2[C@@H](O)[C@H](N(O)CCCc3ccc(N(CCCl)CCCl)cc3)O[C@@H]2[C@@H]1O	7.2	3.1	8.5	13.1	4.1	3.8	9.9	14.8	10.4	10.1
O=C(O)CCCc1ccc(N(CCCl)CCCl)cc1 [CHLORAMBUCIL]	5.1	5.4	8.1	11	8.2	4.9	5	9.4	6.1	5.5
CON(CCCc1ccc(N(CCCl)CCCl)cc1)C1OC[C@H](O)[C@H]1O (stereo not given in full)	1.4	1.3	0.82	1.9	0.87	0.72	1.2	2.1	2	2.1
CON(CCCc1ccc(N(CCCl)CCCl)cc1)[C@@H]1O[C@H](CCl)[C@@H](O)[C@H](O)[C@H]1O	3.2	2.1	1.2	5.8	4.9	1.3	2.1	3.7	3	2.1
C=CCOC(=O)NC[C@H]1O[C@@H](N(CCCc2ccc(N(CCCl)CCCl)cc2)OC)[C@H](O)[C@@H](O)[C@@H]1O	4.6	3.1	2.1	11	7.4	2.1	2.8	6.2	4.5	2.9
C[C@H]1OC(N(O)CCCc2ccc(N(CCCl)CCCl)cc2)[C@H](O)[C@@H](O)[C@H]1O (stereo not given in full)	3.6	1.4	3.8	4.9	2.7	2.6	4.6	5.7	6.4	4.7
CON(CCCc1ccc(N(CCCl)CCCl)cc1)C1O[C@@H](CO)[C@@H](O)[C@@H](O)[C@@H]1O (stereo not given in full)	3.8	2	2.3	10.4	1.3	1.4	3.7	5.5	4.8	4.1
CON(CCCc1ccc(N(CCCl)CCCl)cc1)C1O[C@H](CO)[C@@H](O)[C@H](O)[C@@H]1NC(C)=O (stereo not given in full)	9.8	3.4	22	33.3	9	2.7	8.7	16	21	10.1
CO[C@@H]1[C@@H](OC(N)=O)[C@@H](O)C(N(CCCc2ccc(N(CCCl)CCCl)cc2)OC)OC1(C)C (stereo not given in full)	6	5.1	1.7	9.7	4.8	1.3	6	6.7	5.8	5.4
CON(CCCc1ccc(N(CCCl)CCCl)cc1)C1C[C@H](O)[C@H](O)CO1 (stereo not given in full)	2.6	2.1	2.3	5.8	0.96	3.7	2.6	4	2.6	2
CON(CCCc1ccc(N(CCCl)CCCl)cc1)[C@@H]1O[C@H](C)[C@@H](O)[C@H](O)[C@H]1O	4.4	2.9	1.1	8.5	5.8	1.8	2.2	4.9	4.6	2.9
CON(CCCc1ccc(N(CCCl)CCCl)cc1)C1OC[C@H](O)[C@@H](O)[C@H]1O (stereo not given in full)	3	1.2	0.95	5.8	0.94	0.88	2.4	3.9	2.2	1.8
CON(CCCc1ccc(N(CCCl)CCCl)cc1)[C@H]1O[C@@H](CO)[C@H](O)[C@@H](O)[C@@H]1O	5	2.2	2.8	14.3	1.8	1.6	4.6	7	6.8	4.5
CON(CCCc1ccc(N(CCCl)CCCl)cc1)C1O[C@H](CO)[C@@H](O)[C@@H](O)[C@@H]1O (stereo not given in full)	1.7	1.9	1.4	6.6	6.5	0.91	1.6	4.1	2.4	1.9
O[C@@H]1[C@H](O)COC(N(O)CCCc2ccc(N(CCCl)CCCl)cc2)[C@@H]1O (stereo not given in full)	> 5	1.5	0.87	1.04	3.2	1.6	0.9	> 5	0.84	0.89
CON(CCCc1ccc(N(CCCl)CCCl)cc1)C1O[C@@H](C)[C@@H](O)[C@@H](O)[C@@H]1O (stereo not given in full)	3	2	1.4	5.4	0.78	1.2	2.3	3.8	2.2	1.8
CON(CCCc1ccc(N(CCCl)CCCl)cc1)C1O[C@H](CO)[C@@H](O[C@@H]2O[C@H](CO)[C@@H](O)[C@H](O)[C@H]2O)[C@H](O)[C@H]1O (stereo not given in full)	1.2	1.5	2.3	3.8	1.7	1.8	1.9	1.8	1.6	1.8
CON(CCCc1ccc(N(CCCl)CCCl)cc1)[C@@H]1O[C@H](CO[C@@H]2O[C@H](CO)[C@H](O)[C@H](O)[C@H]2O)[C@@H](O)[C@H](O)[C@H]1O	29	16.3	20	45.5	21	17.8	27.4	36	40	27
CON(CCCc1ccc(N(CCCl)CCCl)cc1)[C@@H]1O[C@H](COCc2ccccc2)[C@@H](OCc2ccccc2)[C@H]1OCc1ccccc1	> 100	> 100	> 100	> 100	> 100	82	> 100	> 100	> 100	> 100
CON(CCCc1ccc(N(CCCl)CCCl)cc1)C1O[C@H](CN)[C@@H](O)[C@H](O)[C@H]1O (stereo not given in full)	3.5	2.2	1.3	5	3.7	1.1	2.5	2.8	3.7	2.2
CON(CCCc1ccc(N(CCCl)CCCl)cc1)C1C[C@@H](O)[C@@H](O)[C@@H](CO)O1 (stereo not given in full)	3.3	2.2	1.6	6.6	1.04	1.5	3.5	5	3.2	2.4
CON(CCCc1ccc(N(CCCl)CCCl)cc1)C1O[C@@H](C)[C@H](O)[C@@H](O)[C@H]1O (stereo not given in full)	2.6	1.9	2	5.3	2.2	3.7	2.4	4.2	2.5	2
